Experimental data reported in ChEMBL document CHEMBL1765024, “Fluorescent cyclin-dependent kinase inhibitors block the proliferation of human breast cancer cells” (Bioorg Med Chem, 2011).
The source made the active and inactive calls. The calls are words filed in the database; no cut-off is given here.

Columns and labels:
MDA-MB-231 [1] = experiment: Induction of apoptosis in human MDA-MB-231 cells assessed as decrease in Bcl2 protein level at 40 uM after 48 hrs by Western blotting; format: functional, cell-based
In short: (§1)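 Cells treated with vehicle or compound, then lysed in NP-40/Triton X-100 buffer with protease and phosphatase inhibitors. Lysate protein measured by BCA, and equal protein run on 10% SDS–PAGE and transferred to PVDF. Blocked overnight in 5% milk/TBST, primary antibody 2 h, HRP secondary 1 h, ECL detection.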

MDA-MB-231 [2] = experiment: Induction of apoptosis in human MDA-MB-231 cells assessed as increase in Bax protein level at 40 uM after 48 hrs by Western blotting; format: functional, cell-based; in short: as §1
MDA-MB-231 [3] = experiment: Induction of apoptosis in human MDA-MB-231 cells assessed as decrease in caspase 3 protein level at 40 uM after 48 hrs by Western blotting; format: functional, cell-based; in short: as §1
MDA-MB-231 [4] = experiment: Induction of apoptosis in human MDA-MB-231 cells assessed as decrease in caspase 7 protein level at 40 uM after 48 hrs by Western blotting; format: functional, cell-based; in short: as §1
MCF7 [5] = experiment: Induction of apoptosis in human MCF7 cells assessed as viable cells at 10 uM after 24 hrs using annexinV-propidium iodide staining by flow cytometry (reference value: 70.32%); format: functional; details: MCF7, 24 h, read-out: Activity
MCF7 [6] = experiment: Induction of apoptosis in human MCF7 cells assessed as early apoptotic cells at 10 uM after 24 hrs using annexinV-propidium iodide staining by flow cytometry (reference value: 4.24%); format: functional
MCF7 [7] = experiment: Induction of apoptosis in human MCF7 cells assessed as late apoptotic cells at 10 uM after 24 hrs using annexinV-propidium iodide staining by flow cytometry (reference value: 13.35%); format: functional
MCF7 [8] = experiment: Induction of apoptosis in human MCF7 cells assessed as necrotic cells at 10 uM after 24 hrs using annexinV-propidium iodide staining by flow cytometry (reference value: 12.09%); format: functional
MDA-MB-231 [9] = experiment: Antiproliferative activity against estrogen receptor-deficient human MDA-MB-231 cells after 48 hrs by WST-1 assay; format: functional, cell-based; details: MDA-MB-231, 48 h
In short: (§2)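 Cells seeded at 3000/well in DMEM with 10% FBS and left 24 h. Compounds in DMSO were serially diluted in medium (1–100 µM) and added in triplicate. WST-1 was read 48 h after addition: 2–3 h incubation, absorbance at 450 nm with 630 nm reference. IC50 interpolated from log concentration versus fraction surviving; mean (SEM) of triplicate experiments.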

[10] = biological target: CDK9/cyclin T1 (Homo sapiens) (UniProt O60563+P50750); experiment: Inhibition of at human CDK9/cyclin T1 at 0.1 uM after 40 mins relative to control; format: protein-complex assay
In short: (§3)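 Radiometric screen at 100 nM compound against purified human CDK/cyclin (5–10 mU). Incubation 40 min at room temperature, stopped with phosphoric acid. Read by filtermat scintillation. Activity expressed as % of control, N = 2.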

[11] = biological target: Cyclin-dependent kinase 7/ cyclin H (Homo sapiens) (UniProt P51946+P50613); experiment: Inhibition of human CDK7/cyclinH/MAT1 at 0.1 uM after 40 mins relative to control; format: protein-complex assay; in short: as §3
MDA-MB-231 [12] = experiment: Cell cycle arrest in human MDA-MB-231 cells assessed as accumulation at G2/M phase treated at 5 uM for 24 hrs measured after drug washout following 48 hrs growth recovery using propidium iodide staining by flow cytometry; format: functional, cell-based
In short: (§4)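 Exponentially growing cells exposed 24 h, then held a further 48 h in compound-free medium. Cells trypsinized, pelleted, PBS-washed, permeabilized in 70% ethanol, stained 30 min in the dark at room temperature with PI plus RNase, and analysed by flow cytometry. Phase percentages given after subtracting untreated control. Mean of triplicate experiments.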

MDA-MB-231 [13] = experiment: Cell cycle arrest in human MDA-MB-231 cells assessed as accumulation at G2/M phase treated at 10 uM for 24 hrs measured after drug washout following 48 hrs growth recovery using propidium iodide staining by flow cytometry; format: functional, cell-based; in short: as §4
MDA-MB-231 [14] = experiment: Induction of apoptosis in human MDA-MB-231 cells assessed as reduction of cdc2 phosphorylation at T161 catalytic site at 10 uM after 24 hrs by Western blot analysis; format: functional, cell-based
In short: (§5)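 MDA-MB-231 cells were treated with 10 µM compound for 1, 3, 6, 12 and 24 h and lysed. Equal protein was resolved by 10% SDS–PAGE and immunoblotted for phospho-cdc2 (T161, Y15), cdc2 and cyclin B, with actin as loading standard and ECL detection.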

MDA-MB-231 [15] = experiment: Induction of apoptosis in human MDA-MB-231 cells assessed as reduction of cdc2 phosphorylation at Y15 regulatory site at 10 uM after 24 hrs by Western blot analysis; format: functional, cell-based; in short: as §5
MCF7 [16] = experiment: Antiproliferative activity against human MCF7 cells expressing estrogen receptor at 100 uM after 48 hrs by WST-1 assay; format: functional, cell-based
In short: (§6)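 Cells seeded at 3000/well in DMEM with 10% FBS and left 24 h, then given compound from DMSO stock diluted in medium at 100 µM. Survival read by WST-1 48 h after addition: 2–3 h incubation, absorbance at 450 nm with 630 nm reference; triplicate experiments.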

MCF7 [17] = experiment: Antiproliferative activity against human MCF7 cells expressing estrogen receptor after 48 hrs by WST-1 assay; format: functional, cell-based; details: MCF7, 48 h; in short: as §2
MDA-MB-231 [18] = experiment: Antiproliferative activity against estrogen receptor-deficient human MDA-MB-231 cells at 100 uM after 48 hrs by WST-1 assay; format: functional, cell-based; in short: as §6
[19] = biological target: CDK3/cyclin E (Homo sapiens) (UniProt P24864+O96020+Q00526); experiment: Inhibition of human CDK3/cyclin E at 0.1 uM after 40 mins relative to control; format: protein-complex assay; in short: as §3
CDK3/cyclin E (Homo sapiens), sequence (O96020 whole entry, looked up): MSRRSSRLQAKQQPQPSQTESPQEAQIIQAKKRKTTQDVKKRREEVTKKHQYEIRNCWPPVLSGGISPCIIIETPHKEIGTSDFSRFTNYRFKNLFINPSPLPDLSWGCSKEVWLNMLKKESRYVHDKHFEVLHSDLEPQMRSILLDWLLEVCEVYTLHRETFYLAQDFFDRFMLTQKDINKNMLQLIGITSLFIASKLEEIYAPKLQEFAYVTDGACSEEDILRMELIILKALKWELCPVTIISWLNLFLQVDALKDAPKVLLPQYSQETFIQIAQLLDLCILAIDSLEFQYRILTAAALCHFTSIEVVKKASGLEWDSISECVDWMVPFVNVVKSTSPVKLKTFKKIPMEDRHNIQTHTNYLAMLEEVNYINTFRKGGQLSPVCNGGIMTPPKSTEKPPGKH
CDK3/cyclin E (Homo sapiens), sequence (P24864 whole entry, looked up): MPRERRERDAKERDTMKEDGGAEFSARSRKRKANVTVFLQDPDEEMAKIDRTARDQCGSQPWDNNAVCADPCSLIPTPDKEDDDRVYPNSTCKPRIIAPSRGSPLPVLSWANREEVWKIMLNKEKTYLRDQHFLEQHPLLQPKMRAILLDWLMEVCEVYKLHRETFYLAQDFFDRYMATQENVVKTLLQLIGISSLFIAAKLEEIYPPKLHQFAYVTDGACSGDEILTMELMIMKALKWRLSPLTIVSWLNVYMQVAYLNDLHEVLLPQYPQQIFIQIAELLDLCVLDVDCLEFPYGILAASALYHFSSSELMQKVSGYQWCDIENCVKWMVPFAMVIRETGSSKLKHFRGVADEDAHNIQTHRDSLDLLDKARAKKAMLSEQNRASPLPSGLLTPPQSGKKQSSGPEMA
CDK3/cyclin E (Homo sapiens), sequence (Q00526 whole entry, looked up): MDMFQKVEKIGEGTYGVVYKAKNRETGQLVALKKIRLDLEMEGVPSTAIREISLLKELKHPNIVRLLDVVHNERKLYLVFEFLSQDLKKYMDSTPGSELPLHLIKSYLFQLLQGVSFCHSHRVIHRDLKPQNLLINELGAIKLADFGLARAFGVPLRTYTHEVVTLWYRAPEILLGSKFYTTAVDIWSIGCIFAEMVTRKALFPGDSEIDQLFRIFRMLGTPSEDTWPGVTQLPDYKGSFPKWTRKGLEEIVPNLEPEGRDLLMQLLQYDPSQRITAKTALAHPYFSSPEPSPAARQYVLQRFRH

[20] = biological target: T1, Cyclin-dependent kinase 5/CDK5 activator 1 (Homo sapiens) (UniProt Q00535+Q15078); details: at 0.1 µM
T1 sequence (Q00535 whole entry): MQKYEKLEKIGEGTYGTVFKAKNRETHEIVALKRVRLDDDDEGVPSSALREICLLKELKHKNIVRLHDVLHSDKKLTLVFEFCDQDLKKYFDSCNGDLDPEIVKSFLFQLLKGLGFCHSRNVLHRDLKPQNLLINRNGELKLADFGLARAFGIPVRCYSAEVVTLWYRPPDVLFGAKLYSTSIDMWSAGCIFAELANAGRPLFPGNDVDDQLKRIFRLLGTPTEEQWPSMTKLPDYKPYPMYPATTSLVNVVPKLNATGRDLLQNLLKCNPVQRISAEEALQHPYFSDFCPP
T1 sequence (Q15078 99-307 partner limits assumed): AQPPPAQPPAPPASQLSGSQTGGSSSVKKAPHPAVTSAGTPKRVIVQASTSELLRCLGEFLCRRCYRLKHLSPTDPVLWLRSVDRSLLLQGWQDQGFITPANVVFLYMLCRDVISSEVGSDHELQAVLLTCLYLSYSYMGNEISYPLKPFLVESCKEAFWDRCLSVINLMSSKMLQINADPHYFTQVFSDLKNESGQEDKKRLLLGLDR

[21] = biological target: T1, Cyclin-dependent kinase 5/CDK5 activator 1 (Homo sapiens); details: at 0.1 µM; remark: listed apart in the source
[22] = biological target: Cyclin-dependent kinase 1/cyclin B1 (Homo sapiens) (UniProt P06493+P14635); details: at 0.1 µM
Cyclin-dependent kinase 1/cyclin B1 (Homo sapiens), sequence (P06493 whole entry, looked up): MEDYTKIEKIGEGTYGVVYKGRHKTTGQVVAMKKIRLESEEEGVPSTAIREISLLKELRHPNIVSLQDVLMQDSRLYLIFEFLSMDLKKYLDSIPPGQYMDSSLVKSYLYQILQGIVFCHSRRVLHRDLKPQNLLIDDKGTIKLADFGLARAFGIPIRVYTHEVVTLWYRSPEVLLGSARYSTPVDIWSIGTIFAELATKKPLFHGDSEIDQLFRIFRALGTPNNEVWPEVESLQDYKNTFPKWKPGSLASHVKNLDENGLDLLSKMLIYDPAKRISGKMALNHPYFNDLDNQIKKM
Cyclin-dependent kinase 1/cyclin B1 (Homo sapiens), sequence (P14635 whole entry, looked up): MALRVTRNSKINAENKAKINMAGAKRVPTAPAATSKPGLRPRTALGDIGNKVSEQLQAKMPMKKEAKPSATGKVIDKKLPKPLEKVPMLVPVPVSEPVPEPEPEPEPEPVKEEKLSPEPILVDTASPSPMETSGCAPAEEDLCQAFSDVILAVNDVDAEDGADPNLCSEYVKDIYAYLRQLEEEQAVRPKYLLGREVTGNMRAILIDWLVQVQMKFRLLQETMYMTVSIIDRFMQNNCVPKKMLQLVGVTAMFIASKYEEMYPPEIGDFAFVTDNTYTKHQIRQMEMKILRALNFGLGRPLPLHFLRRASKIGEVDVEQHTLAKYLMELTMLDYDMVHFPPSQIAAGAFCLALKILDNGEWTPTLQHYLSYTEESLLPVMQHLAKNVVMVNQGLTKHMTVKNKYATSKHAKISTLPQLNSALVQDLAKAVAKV

MDA-MB-231 [23] = experiment: Induction of apoptosis in human MDA-MB-231 cells assessed as decrease in Bcl2 protein level at 10 uM after 48 hrs by Western blotting; format: functional, cell-based
In short: (§7)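 MDA-MB-231 cells were treated with vehicle or 10 µM compound for 48 h (and 72 h). Lysates were cleared and protein measured by BCA. Equal protein was run on 10% SDS–PAGE and transferred to PVDF, blocked in 5% milk overnight, and probed 2 h with anti-Bcl-2, Bax or PARP. HRP secondary was applied for 1 h, with ECL detection.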

MDA-MB-231 [24] = experiment: Induction of apoptosis in human MDA-MB-231 cells assessed as increase in Bax protein level at 10 uM after 48 hrs by Western blotting; format: functional, cell-based; in short: as §7
MDA-MB-231 [25] = experiment: Induction of apoptosis in human MDA-MB-231 cells assessed as decrease in caspase 3 protein level at 10 uM after 48 hrs by Western blotting; format: functional, cell-based
MDA-MB-231 [26] = experiment: Induction of apoptosis in human MDA-MB-231 cells assessed as decrease in caspase 7 protein level at 10 uM after 48 hrs by Western blotting; format: functional, cell-based
MDA-MB-231 [27] = experiment: Induction of apoptosis in human MDA-MB-231 cells assessed as induction of PARP cleavage at 10 uM after 48 hrs by Western blotting; format: functional, cell-based; in short: as §7
MDA-MB-231 [28] = experiment: Cell cycle arrest in human MDA-MB-231 cells assessed as accumulation at G2/M phase at 5 to 10 uM after 16 to 40 hrs using propidium iodide staining by flow cytometry; format: functional, cell-based
In short: (§8)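 Asynchronous cells were treated with 5 or 10 µM compound or DMSO for 24 h (also 16 and 40 h). They were trypsinized, washed in PBS and fixed/permeabilized in 70% ethanol. Staining was with RNase and propidium iodide for 30 min in the dark at room temperature, followed by flow cytometry. Phase percentages are given minus DMSO control; mean of triplicates.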

MDA-MB-231 [29] = experiment: Induction of apoptosis in human MDA-MB-231 cells assessed as aberrant gross morphological changes at 10 uM after 48 hrs using propidium iodide staining by confocal microscopic analysis; format: functional, cell-based
MDA-MB-231 [30] = experiment: Induction of apoptosis in human MDA-MB-231 cells assessed as decrease in cell number at 10 uM after 48 hrs using propidium iodide staining by confocal microscopic analysis; format: functional, cell-based
MDA-MB-231 [31] = experiment: Cell cycle arrest in human MDA-MB-231 cells assessed as accumulation at G2/M phase at 5 to 10 uM after 24 hrs using propidium iodide staining by flow cytometry; format: functional, cell-based; in short: as §8
MCF7 [32] = experiment: Cell cycle arrest in human MCF7 cells assessed as accumulation at G2/M phase at 5 to 10 uM after 24 hrs using propidium iodide staining by flow cytometry; format: functional, cell-based; in short: as §8
MDA-MB-231 [33] = experiment: Cell cycle arrest in human MDA-MB-231 cells assessed as accumulation at sup G1 phase at 5 to 10 uM after 24 hrs using propidium iodide staining by flow cytometry; format: functional, cell-based; in short: as §8
MCF7 [34] = experiment: Cell cycle arrest in human MCF7 cells assessed as accumulation at sub G1 phase at 5 to 10 uM after 24 hrs using propidium iodide staining by flow cytometry; format: functional, cell-based; in short: as §8
MCF7 [35] = experiment: Cell cycle arrest in human MCF7 cells assessed as accumulation at G2/M phase at 5 to 10 uM after 16 to 40 hrs using propidium iodide staining by flow cytometry; format: functional, cell-based; in short: as §8
MCF7 [36] = experiment: Induction of apoptosis in human MCF7 cells assessed as aberrant gross morphological changes at 10 uM after 48 hrs using propidium iodide staining by confocal microscopic analysis; format: functional, cell-based
MCF7 [37] = experiment: Induction of apoptosis in human MCF7 cells assessed as decrease in cell number at 10 uM after 48 hrs using propidium iodide staining by confocal microscopic analysis; format: functional, cell-based
[38] = Antiproliferative activity against human CL 10.3 cells expressing p-glycoprotein after 72 hrs by WST-1 assay; format: functional, cell-based
In short: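 MCF-7 and its P-glycoprotein-overexpressing MDR subline CL 10.3 were grown in DMEM with 10% heat-inactivated FBS. Compounds in DMSO were serially diluted in medium and given to cells for 72 h. Read-out was WST-1 reduction (450 nm, 630 nm reference). IC50 interpolated from log concentration versus fraction surviving; mean (SEM) of triplicates. Ratio is CL 10.3 IC50 over MCF-7 IC50.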

Row | SMILES | viability at 10 µM (MCF7 [5]) [%] | Activity (MCF7 [6]) [%] | Activity (MCF7 [7]) [%] | Activity (MCF7 [8]) [%] | IC50 (MDA-MB-231 [9]) [µM] | inhibition [10] [%] | inhibition [11] [%] | IC50 (MCF7 [17]) [µM] | inhibition [19] [%] | inhibition [20] [%] | inhibition [21] [%] | inhibition [22] [%] | further results
1 | CC[C@H](CO)Nc1nc(NCc2ccccc2)c2ncn(C(C)C)c2n1 [SELICICLIB] | 73.1 | 7.13 | 13.2 | 6.56 | 54.6 | 19 | 26 |  |  |  |  |  | Activity (MDA-MB-231 [1]): inactive; Activity (MDA-MB-231 [2]): inactive; Activity (MDA-MB-231 [3]): inactive; Activity (MDA-MB-231 [4]): inactive; Activity (MDA-MB-231 [12]): inactive; Activity (MDA-MB-231 [13]): inactive
2 | CC(C)[C@H](CO)Nc1nc(Nc2ccc(C(=O)O)c(Cl)c2)c2ncn(C(C)C)c2n1 [PURVALANOL B] |  |  |  |  | > 100 | 22 | 66 | > 100 | 89 | 97 | 97 | 78 | Activity (MDA-MB-231 [14]): inactive; Activity (MDA-MB-231 [15]): inactive; Activity (MCF7 [16]): inactive; Activity (MDA-MB-231 [18]): inactive
3 | CC[C@H](CO)Nc1nc(Nc2ccc(C(=O)NCCNS(=O)(=O)c3cccc4c(N(C)C)cccc34)c(Cl)c2)c2ncn(C(C)C)c2n1 | 52.3 | 8.87 | 16.74 | 22.14 | 4.86 | 44 | 57 | 19.1 | 40 | 67 | 76 | 16 | Activity (MDA-MB-231 [23]): Active; Activity (MDA-MB-231 [24]): Active; Activity (MDA-MB-231 [25]): Active; Activity (MDA-MB-231 [26]): Active; Activity (MDA-MB-231 [27]): Active; Activity (MDA-MB-231 [28]): Active; Activity (MDA-MB-231 [29]): Active; Activity (MDA-MB-231 [30]): Active; Activity (MDA-MB-231 [31]): Active; Activity (MCF7 [32]): Active; Activity (MDA-MB-231 [33]): Active; Activity (MCF7 [34]): Active; Activity (MCF7 [35]): Active; Activity (MCF7 [36]): Active; Activity (MCF7 [37]): Active
4 | CC(=O)O[C@H]1C(=O)[C@@]2(C)[C@H]([C@H](OC(=O)c3ccccc3)[C@]3(O)C[C@H](OC(=O)[C@H](O)[C@@H](NC(=O)c4ccccc4)c4ccccc4)C(C)=C1C3(C)C)[C@]1(OC(C)=O)CO[C@@H]1C[C@@H]2O [PACLITAXEL] |  |  |  |  |  |  |  |  |  |  |  |  | IC50 [38]: > 50 µM
5 | CN(C)c1cccc2c(S(=O)(=O)NCCN)cccc12 [DANSYL ETHYLENEDIAMINE] |  |  |  |  | > 100 |  |  | > 100 |  |  |  |  | 
